# Measurements: ChEMBL document CHEMBL2093137, “WHO-TDR NTD Screening”
# Tests used:
# Leishmania infantum = assay: WHO-TDR: Leishmaniasis; assay type: functional, organism-based, Mus musculus; details: Macrophage
# Method in brief: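 Values are IC50 figures for antiparasitic potency. They come from a whole-organism screen of a 10,000-compound diverse Life Chemicals library against Leishmania infantum MHOM/MA(BE)/67 amastigotes inside murine peritoneal macrophage host cells.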
# Onchocerca ochengi [1] = assay: (§1) WHO-TDR: Onchocerciasis; assay type: functional; design: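 at 12.5 µM on microfilariae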
# Method in brief: (§2)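 Whole-organism screen of a 10,000-compound diverse library from Life Chemicals, filtered for drug-likeness and reactive groups, against microfilariae of Onchocerca ochengi or Onchocerca lienalis, used as animal-pathogen stand-ins for the human parasite. The assay followed previously published standard procedures, with reference drugs as positive controls. Activity is reported as percent inhibition and as IC50.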
# [2] = tested on: Trypanosoma brucei brucei; assay: WHO-TDR: Human African Trypanosomiasis (HAT); assay type: functional, organism-based; details: Squib-427
# Method in brief: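 Values are IC50 figures for antiparasitic potency. They come from a whole-organism screen of 10,000 diverse Life Chemicals compounds against bloodstream-form Trypanosoma brucei (Squib 427 strain).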
# [3] = WHO-TDR: Cytotoxicity; assay type: toxicity, cell-based; details: human, MRC5 cells
# Schistosoma mansoni = assay: WHO-TDR: Schistosomiasis; assay type: functional; design: concentration or dose not given beside the values
# Method in brief: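 Whole-organism screen of a 10,000-compound diverse library from Life Chemicals, filtered for drug-likeness and reactive groups, against larval and/or adult worms of Schistosoma mansoni Puerto Rican strain. The assay followed previously published standard procedures, with a reference drug as positive control. Activity is reported as percent inhibition and as IC50.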
# Trypanosoma cruzi = assay: WHO-TDR: Chagas disease; assay type: functional, organism-based, Homo sapiens; details: MRC5
# Method in brief: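 Following previously published standard procedures, with a reference drug as positive control, a whole-organism assay was run on Trypanosoma cruzi Tulahuen CL2 beta-galactosidase strain amastigotes inside MRC-5SV2 human lung fibroblast host cells. The 10,000 compounds tested formed a diverse Life Chemicals library filtered for drug-likeness and reactive groups. Results are expressed as IC50 for antiparasitic potency.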
# Plasmodium falciparum K1 = assay: WHO-TDR: Malaria; assay type: functional, organism-based, Homo sapiens; details: Erythrocyte
# Method in brief: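 Values are IC50 figures for antiplasmodial potency. They come from a whole-organism screen of 10,000 diverse Life Chemicals compounds against Plasmodium falciparum K1 growing inside human red blood cells, run by previously published standard procedures.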
# Onchocerca ochengi [4] = assay: as §1; assay type: functional; design: concentration or dose not given beside the values; method in brief: as §2; remark: listed apart in the source
SMILES,IC50 (Leishmania infantum) [µg/mL],% Inhibition (Onchocerca ochengi [1]) [%],IC50 [2] [µg/mL],IC50 [3] [µg/mL],% Inhibition (Schistosoma mansoni) [%],IC50 (Trypanosoma cruzi) [µg/mL],IC50 (Plasmodium falciparum K1) [µg/mL],% Inhibition (Onchocerca ochengi [4]) [%]
Cc1ccc(S(=O)(=O)N2CCCCC2CC(=O)Nc2ccc(Cl)cc2)cc1 (centres undefined),> 12.2,0,5.79,> 12.2,0,0.421,> 12.2,0
O=C(CC1CSc2nccc(=O)n21)Nc1ccc(Cl)c(Cl)c1 (centres undefined),> 10.7,100,> 10.7,> 10.7,0,> 10.7,> 10.7,0
O=C(Nc1onc2c1CCCC2)c1cccc(Oc2ccccc2)c1,> 10,100,3.25,> 10,0,4.23,8.46,0
O=S(=O)(Nc1nc2c(Cl)cccc2s1)c1ccc(Cl)cc1,> 10.8,100,> 10.8,> 10.8,0,10.2,> 10.8,0
O=C(NCC1CC(=O)N(c2ccc(Cl)cc2)C1)NC1CCCCC1 (centres undefined),> 10.5,0,> 10.5,> 10.5,0,> 10.5,> 10.5,100
O=C(Cc1cccc2ccccc12)Nc1onc2c1CCC2,> 8.77,0,0.253,2.87,0,0.498,1.69,0
Cc1cc(C(=O)Nc2nc(-c3ccc4c(c3)OCCO4)cs2)n(C)n1,> 10.7,100,> 10.7,> 10.7,0,> 10.7,> 10.7,0
O=C(Nc1nc(-c2ccncc2)cs1)C1CCCN(S(=O)(=O)c2ccc(Cl)s2)C1 (centres undefined),4.55,50,4.5,> 14.1,0,0.243,6.68,0
CCOC(=O)c1ccccc1NC(=O)CSc1ncc(-c2ccccc2)[nH]1,> 11.4,100,> 11.4,> 11.4,0,> 11.4,> 11.4,0
O=C(NC1CCCC1)c1csc(NC(=O)c2cccs2)n1,> 9.64,100,> 9.64,> 9.64,0,> 9.64,> 9.64,0
Cc1cc(=O)[nH]c(-n2nc(C)cc2NC(=O)c2ccc(S(=O)(=O)N3CCCCC3)cc2)n1,4.43,0,0.449,0.445,25,0.418,0.137,0
Cc1c(S(=O)(=O)CCNC(=O)NC2CCCCC2)c2ccccc2n1Cc1ccc(F)cc1,> 14.1,100,> 14.1,> 14.1,0,> 14.1,> 14.1,0
CCOc1ccc(N2CC(CNS(=O)(=O)c3c(C)cc(C)cc3C)CC2=O)cc1 (centres undefined),> 12.5,100,> 12.5,> 12.5,0,> 12.5,> 12.5,0
O=C(Cc1csc(SCc2ccc(Cl)cc2)n1)NCCC1=CCCCC1,> 12.2,100,3.86,> 12.2,0,3.58,> 12.2,0
O=C(CC1CCCCN1S(=O)(=O)c1ccc(Cl)cc1)Nc1ccc2c(c1)OCO2 (centres undefined),> 13.1,0,4.24,> 13.1,0,0.789,> 13.1,0
CN(C1CC1)S(=O)(=O)c1ccc(C(=O)Nc2onc3c2CCCC3)cc1,> 11.3,100,5.97,> 11.3,0,3.56,> 11.3,0
CCCN1C(=O)CCc2cc(NS(=O)(=O)c3ccc(F)cc3)ccc21,> 10.9,100,3.56,> 10.9,0,10.9,> 10.9,0
O=C(Cn1c(=O)n(Cc2cccs2)c(=O)c2ncccc21)OCc1ccccc1,> 12.2,100,> 12.2,> 12.2,0,> 12.2,> 12.2,0
Cc1ccc2nc(-c3ccc(NC(=O)CC4CSc5nc(C)cc(=O)n54)cc3)sc2c1 (centres undefined),> 13.5,100,> 13.5,> 13.5,0,> 13.5,3.38,0
CN1CCN(C(CNC(=O)CCc2ccccc2)c2ccsc2)CC1 (centres undefined),> 10.7,0,> 10.7,> 10.7,0,0.498,> 10.7,0
C=CCN1C(=O)C(C)(C)COc2ccc(NS(=O)(=O)c3ccc4c(c3)OCCO4)cc21,> 13.3,100,> 13.3,> 13.3,0,> 13.3,> 13.3,0
CC1CCN(C(C)CNC(=O)Nc2cccc(Cl)c2)CC1 (centres undefined),4.81,50,0.301,> 9.29,0,> 9.29,1.01,0
O=C(NCc1cc(-c2ccccc2F)on1)c1ccc(Br)o1,> 11,100,> 11,> 11,0,> 11,> 11,0
